Published values of several laboratories.
Each line is one published result; the experiments were not run side by side.
Target: Serine/threonine-protein kinase MRCK beta (CDC42BPB, Homo sapiens, UniProt Q9Y5S2)

The remaining binding of `C[C@H](NC(=O)c1cnc2n1[C@](C)(Cc1ccc(C#N)cc1)C(=O)N2c1cc(Cl)c(F)c(Cl)c1)C(=O)NC1(c2ccccn2)CC1` is reported as 100% (cell-free assay; competition with immobilised ligand; 1 µM).
For `c1cncc(-c2cccc(Nc3nccc(NC4CCCCC4)n3)c2)c1`, the remaining binding was 99% (binding; competition with immobilised ligand; 10 µM).
`Cc1nc(C2CCN(C(=O)c3ccc(OC(F)(F)F)cc3N)CC2)c2ncc(N3CCN(C)CC3)cc2n1` has a remaining binding of 100% (cell-free assay; competition with immobilised ligand; 1 µM).
`O=C(Nc1c[nH]nc1C(=O)NC1CCNCC1)c1cc(F)cc(F)c1` gave a remaining binding of 100% (binding; competition with immobilised ligand; 1 µM).
The remaining binding of `Cc1cc(-n2nc(Cc3cc(F)cc(C(F)(F)F)c3)nc2C)ccc1C(N)=O` is reported as 100% (cell-free assay; competition with immobilised ligand; 1 µM).
`COc1cnc(Nc2cccc(S(N)(=O)=O)c2)nc1N1CCN(c2ccccc2)C(=O)C1` gave a remaining binding of 100% (binding; competition with immobilised ligand; 1 µM).
The remaining binding of `O=C(c1ccc(Nc2nccc(-c3cc4ccccc4s3)n2)cc1)N1CCC(N2CCCC2)CC1` is reported as 100% (binding; competition with immobilised ligand; 1 µM).
With `Nc1ncc2c(n1)-c1c([nH]c3ccc(C#CC4CC4)cc13)CCCC2` the remaining binding was 93% (binding; competition with immobilised ligand; 1 µM).
With `CN(CCCC(F)(F)F)c1nccc(-c2cnn3ncccc23)n1` the remaining binding was 63% (binding; 1 µM).
With `COc1cnc(Nc2cccc(S(N)(=O)=O)c2)nc1N1CCN(c2ccccc2)CC1` the remaining binding was 99% (binding; competition with immobilised ligand; 1 µM).
The remaining binding of `CNC(=O)c1ccc(Nc2ncc(C(F)(F)F)c(NCc3nccnc3N(C)S(C)(=O)=O)n2)cc1` is reported as 90% (cell-free assay; competition with immobilised ligand; 0.1 µM).
The remaining binding of `COc1ccnn2ncc(-c3ccnc(N(C)C)n3)c12` is reported as 100% (binding; 1 µM).
For `Cc1cnc(Nc2ccc(C(=O)N3CCC(N4CCCC4)CC3)cc2)nc1-c1cc2ccccc2s1`, the remaining binding was 59% (binding; competition with immobilised ligand; 1 µM).
`CN(C)c1nccc(-c2cnn3ncccc23)n1` has a remaining binding of 100% (binding; 1 µM).
`O=C(NCCCN1CCOCC1)c1ccc(Nc2nccc(-c3cc4ccccc4s3)n2)cc1` gave a remaining binding of 100% (binding; competition with immobilised ligand; 1 µM).
For `C=CC(=O)N1CCC(C(=O)NCC(=O)N2CCN(c3nc(-c4cnc(N)nc4C(F)F)nc(N4CCOCC4)n3)CC2)CC1`, the remaining binding was 99% (binding; competition with immobilised ligand; 1 µM).
`COc1ccc2cc(OCC3(C(=O)O)CN(C(=O)c4ccc(F)cc4)C3)ccc2c1` has a remaining binding of 100% (cell-free assay; competition with immobilised ligand; 1 µM).
`C[C@H]1CCN(c2nccc(-c3cnn4ncccc34)n2)C1` gave a remaining binding of 100% (binding; 1 µM).
The remaining binding of `C[C@@H](c1ccc(-n2cnc3c(N)ncnc32)cc1)N1CCc2nn(C)c(Cc3ccccc3)c2C1=O` is reported as 89% (binding; competition with immobilised ligand; 0.1 µM).
The remaining binding of `O=C(O)c1cc(-c2ccc(C3CCNCC3)cc2)c2ccc(-c3ccc(C(F)(F)F)cc3)cc2c1` is reported as 100% (cell-free assay; competition with immobilised ligand; 1 µM).
`N[C@H]1CCN(c2nccc(-c3cnn4ncccc34)n2)C1` gave a remaining binding of 88% (binding; 1 µM).
